From ChEMBL document CHEMBL4396973, “Design and development of a series of borocycles as selective, covalent kallikrein 5 inhibitors” (Bioorg Med Chem Lett, 2019)
Counter-ions that a name gives are not always drawn.

Legend:
Kallikrein-5 [1] = target: T1, Kallikrein-5 (Homo sapiens, UniProt Q9Y337); assay: Inhibition of human recombinant 6His-Q-FLAG-tagged KLK5 expressed in baculovirus infected Sf9 insect cells using (Tos-Gly-Pro-Arg)2[R110].2TFA as substrate measured at 30 secs interval for 5 mins by FLINT assay
T1 sequence (Q9Y337 whole entry): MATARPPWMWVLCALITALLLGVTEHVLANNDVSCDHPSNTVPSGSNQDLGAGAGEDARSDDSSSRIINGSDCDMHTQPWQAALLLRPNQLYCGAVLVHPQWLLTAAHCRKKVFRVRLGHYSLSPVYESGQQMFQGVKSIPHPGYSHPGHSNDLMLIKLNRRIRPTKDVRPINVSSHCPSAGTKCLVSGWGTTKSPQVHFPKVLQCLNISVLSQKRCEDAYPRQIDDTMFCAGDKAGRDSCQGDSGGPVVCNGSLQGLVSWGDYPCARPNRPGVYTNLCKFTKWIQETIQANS
Procedure, shortened: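 Standard KLK5 assay format. Its theoretical tight-binding limit corresponds to pIC50 8.4.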

Homo sapiens [2] = species: Homo sapiens; assay: Selectivity ratio of IC50 for human recombinant N-terminal His-tagged and enterokinase cleavage site-fused KLK1 (19 to 262 residues) expressed in baculovirus infected Sf9 insect cells to IC50 for human recombinant 6His-Q-FLAG-tagged KLK5 expressed in baculovirus infected Sf9 insect cells
Kallikrein-1 [3] = target: T2, Kallikrein-1 (Homo sapiens, UniProt P06870); assay: Inhibition of human recombinant N-terminal His-tagged and enterokinase cleavage site-fused KLK1 (19 to 262 residues) expressed in baculovirus infected Sf9 insect cells using R110 labelled GSK3162232A as substrate measured at 30 secs interval for 5 mins by FLINT assay
Neutrophil elastase = target: T3, Neutrophil elastase (Homo sapiens, UniProt P08246); assay: Inhibition of human neutrophil elastase using MeOSuc-AAPV-AMC as substrate incubated for 40 mins by FLINT assay
T3 sequence (P08246 whole entry): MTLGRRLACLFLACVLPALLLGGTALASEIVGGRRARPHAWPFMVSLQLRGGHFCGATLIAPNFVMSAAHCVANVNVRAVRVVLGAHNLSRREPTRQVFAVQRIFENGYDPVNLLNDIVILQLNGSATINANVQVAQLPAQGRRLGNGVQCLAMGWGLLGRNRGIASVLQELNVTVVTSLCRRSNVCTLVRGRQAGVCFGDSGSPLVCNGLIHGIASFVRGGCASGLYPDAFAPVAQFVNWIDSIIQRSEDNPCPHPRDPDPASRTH

Kallikrein-7 = Kallikrein-7 (Homo sapiens, UniProt P49862); assay: Inhibition of recombinant human C-terminal 10-His-tagged KLK7 (Glu23 to His252 residues) expressed in mouse NS0 cells using 5-FAM-E-A-L-Y-L-V-S-G-C(5-TAMRA) as substrate incubated for 40 mins by FLINT assay
Coagulation factor X = Coagulation factor X (Homo sapiens, UniProt P00742); assay: Inhibition of recombinant human C-terminal 10-His-tagged factor Xa (L24 to K488 residues) expressed in baculovirus infected Sf21 insect cells using Mca-RPKPVE-Nval-WRK(Dnp)-NH2 as substrate incubated for 40 mins by FLINT assay
Kallikrein-14 = target: T4, Kallikrein-14 (Homo sapiens, UniProt Q9P0G3); assay: Inhibition of recombinant human C-terminal 10-His-tagged KLK14 (Q19 to M248 residues) expressed in mouse NS0 cells using BOC-VPR-AMC as substrate incubated for 40 mins by FLINT assay
T4 sequence (Q9P0G3 whole entry): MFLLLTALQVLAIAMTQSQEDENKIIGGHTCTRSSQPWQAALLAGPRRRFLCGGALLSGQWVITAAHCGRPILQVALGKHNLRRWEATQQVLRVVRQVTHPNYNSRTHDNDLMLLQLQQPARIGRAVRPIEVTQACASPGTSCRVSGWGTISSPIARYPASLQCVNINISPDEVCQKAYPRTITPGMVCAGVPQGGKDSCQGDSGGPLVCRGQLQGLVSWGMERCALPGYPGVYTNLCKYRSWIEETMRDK

Plasma kallikrein = Plasma kallikrein (Homo sapiens, UniProt P03952); assay: Inhibition of human C-terminal 6-His-tagged KLKB1 (G20-A638 residues) expressed in mouse NS0 cells using PFR-AMC as substrate incubated for 40 mins by FLINT assay
[4] = Dissociation constant, borocycle pKa of the compound; assay type: physicochemical
Kallikrein-1 [5] = target: T2, Kallikrein-1; assay: Inhibition of human recombinant N-terminal His-tagged and enterokinase cleavage site-fused KLK1 (19 to 262 residues) expressed in baculovirus infected Sf9 insect cells at 10 uM using R110 labelled GSK3162232A as substrate measured at 30 secs interval for 5 mins by FLINT assay relative to control
[6] = target: T5, Suppressor of tumorigenicity 14 protein (Homo sapiens, UniProt Q9Y5Y6); assay: Inhibition of recombinant human N-terminal Met and 6-His-tagged matriptase (G596 to V855 residues) expressed in Escherichia coli using Boc-QAR-AMC as substrate incubated for 40 mins by FLINT assay
T5 sequence (Q9Y5Y6 whole entry): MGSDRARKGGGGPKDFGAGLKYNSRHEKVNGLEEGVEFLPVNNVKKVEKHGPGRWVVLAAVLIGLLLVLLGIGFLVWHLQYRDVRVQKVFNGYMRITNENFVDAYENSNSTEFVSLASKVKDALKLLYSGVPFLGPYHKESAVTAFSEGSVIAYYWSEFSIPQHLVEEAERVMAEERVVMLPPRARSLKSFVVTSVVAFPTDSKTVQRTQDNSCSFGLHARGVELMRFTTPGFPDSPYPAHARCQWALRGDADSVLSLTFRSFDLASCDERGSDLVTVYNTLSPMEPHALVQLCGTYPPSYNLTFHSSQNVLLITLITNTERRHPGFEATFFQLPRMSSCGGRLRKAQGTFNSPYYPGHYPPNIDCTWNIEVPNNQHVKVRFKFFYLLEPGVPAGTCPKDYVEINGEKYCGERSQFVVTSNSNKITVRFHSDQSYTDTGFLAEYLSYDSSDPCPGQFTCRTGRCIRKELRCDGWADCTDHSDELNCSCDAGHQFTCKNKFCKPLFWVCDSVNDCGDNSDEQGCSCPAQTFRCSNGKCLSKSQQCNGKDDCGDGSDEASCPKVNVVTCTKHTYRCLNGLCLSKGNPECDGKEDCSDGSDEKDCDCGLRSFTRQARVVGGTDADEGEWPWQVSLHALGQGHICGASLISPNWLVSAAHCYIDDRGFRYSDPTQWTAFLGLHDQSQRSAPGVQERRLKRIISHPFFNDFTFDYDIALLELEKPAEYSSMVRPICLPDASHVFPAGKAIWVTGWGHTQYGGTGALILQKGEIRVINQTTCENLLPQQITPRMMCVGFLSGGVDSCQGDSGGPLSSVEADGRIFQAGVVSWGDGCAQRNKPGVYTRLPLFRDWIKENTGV

Homo sapiens [7] = species: Homo sapiens; assay: Selectivity ratio of IC50 for human C-terminal 6-His-tagged KLKB1 (G20 to A638 residues) expressed in mouse NS0 cells to IC50 for human recombinant 6His-Q-FLAG-tagged KLK5 expressed in baculovirus infected Sf9 insect cells
Kallikrein-5 [8] = target: T1, Kallikrein-5; assay: Inhibition of human recombinant 6His-Q-FLAG-tagged KLK5 expressed in baculovirus infected Sf9 insect cells using (Tos-Gly-Pro-Arg)2[R110].2TFA as substrate measured at 30 secs interval for 5 mins using 1 x 10'10M enzyme by FLINT assay
Kallikrein-8 = target: T6, Kallikrein-8 (Homo sapiens, UniProt O60259); assay: Inhibition of recombinant human C-terminal 10-His-tagged KLK8 (Gln29 to Gly260 residues) expressed in mouse NS0 cells using BOC-VPR-AMC as substrate incubated for 40 mins by FLINT assay
T6 sequence (O60259 whole entry): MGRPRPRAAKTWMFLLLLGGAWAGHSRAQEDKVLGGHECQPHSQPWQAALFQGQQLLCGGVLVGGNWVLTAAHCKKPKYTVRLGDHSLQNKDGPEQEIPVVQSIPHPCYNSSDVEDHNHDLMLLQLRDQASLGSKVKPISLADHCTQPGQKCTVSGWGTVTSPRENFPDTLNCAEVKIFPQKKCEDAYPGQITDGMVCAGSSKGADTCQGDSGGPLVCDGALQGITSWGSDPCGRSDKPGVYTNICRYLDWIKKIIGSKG

Prothrombin = Prothrombin (Homo sapiens, UniProt P00734); assay: Inhibition of human recombinant C-terminal 10-His-tagged thrombin (M1 to E622 residues) expressed in mouse NS0 cells using BOC-VPR-AMC as substrate incubated for 40 mins by FLINT assay
[9] = target: Urokinase-type plasminogen activator (Homo sapiens, UniProt P00749); assay: Inhibition of recombinant human C-terminal 10-His-tagged urokinase (M1 to L431 residues) expressed in mouse NS0 cells using Z-GGR-AMC as substrate incubated for 40 mins by FLINT assay
Kallikrein-5 [10] = target: T1, Kallikrein-5; assay: Inhibition of human recombinant 6His-Q-FLAG-tagged KLK5 expressed in baculovirus infected Sf9 insect cells using rhodamine-labelled tripeptide as substrate measured at 30 secs interval for 5 mins by FLINT assay
[11] = target: Kallikrein-5 (Homo sapiens) (UniProt Q9Y337); assay: Covalent reversible inhibition of human recombinant 6His-Q-FLAG-tagged KLK5 expressed in baculovirus infected Sf9 insect cells assessed as dissociation rate constant
Procedure, shortened: (§1)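 Jump-dilution experiment used to follow dissociation from KLK5. The apparent off-rate constant (K-off, per min) and dissociation half-life (T1/2) were derived from it.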

[12] = target: Kallikrein-5 (Homo sapiens) (UniProt Q9Y337); assay: Covalent reversible inhibition of human recombinant 6His-Q-FLAG-tagged KLK5 expressed in baculovirus infected Sf9 insect cells assessed as dissociation half life; procedure, shortened: as §1

IC50 (Kallikrein-5 [1])	IC50 (Kallikrein-1 [3])	IC50 (Neutrophil elastase)	IC50 (Kallikrein-7)	IC50 (Coagulation factor X)	IC50 (Kallikrein-14)	IC50 (Plasma kallikrein)	pKa [4]	inhibition (Kallikrein-1 [5])	IC50 [6]	IC50 (Kallikrein-5 [8])	IC50 (Kallikrein-8)	IC50 (Prothrombin)	IC50 [9]	IC50 (Kallikrein-5 [10])	Kdiss [11]	T1/2 [12]	Compound	Ratio IC50 (Homo sapiens [2])	Ratio IC50 (Homo sapiens [7])
0.158 µM	5.01 µM	–	–	–	–	–	–	–	–	–	–	–	–	–	–	–	N=C(N)c1ccc(CC2OB(O)c3ccccc32)cc1 (racemic)	30 to 100	–
–	31.6 µM	5.01 µM	> 100 µM	7.94 µM	0.794 µM	0.1 µM	4.83	–	6.31 µM	0.00398 µM	0.398 µM	2.51 µM	50.1 µM	–	–	–	N=C(N)c1ccc(C2Cc3ccccc3B(O)O2)cc1OCc1cccnc1 (racemic)	> 100	10
0.00501 µM	2 µM	> 100 µM	> 100 µM	3.98 µM	0.398 µM	0.398 µM	–	–	2 µM	< 0.000794 µM	0.0316 µM	20 µM	> 100 µM	–	0.00214 s⁻¹	5 min	N=C(N)c1ccc([C@@H]2Cc3ccc(C(F)(F)F)cc3B(O)O2)cc1OCc1cccnc1	–	–
0.0794 µM	10 µM	–	–	–	–	–	–	–	–	–	–	–	–	–	–	–	N=C(N)c1ccc(C2Cc3ccccc3B(O)O2)cc1 (racemic)	30 to 100	–

The next lines start with the compound.

Compound	IC50 (Kallikrein-5 [1])	IC50 (Kallikrein-1 [3])	IC50 (Neutrophil elastase)	IC50 (Kallikrein-7)	IC50 (Coagulation factor X)	IC50 (Kallikrein-14)	IC50 (Plasma kallikrein)	pKa [4]	inhibition (Kallikrein-1 [5])	IC50 [6]	IC50 (Kallikrein-5 [8])	IC50 (Kallikrein-8)	IC50 (Prothrombin)	IC50 [9]	IC50 (Kallikrein-5 [10])	Kdiss [11]	T1/2 [12]	Ratio IC50 (Homo sapiens [2])	Ratio IC50 (Homo sapiens [7])
COc1ccc2c(c1)C(Cc1ccc(C(=N)N)c(OCc3cccnc3)c1)OB2O (racemic)	0.0398 µM	> 10 µM	> 100 µM	> 100 µM	79.4 µM	39.8 µM	1.26 µM	4.71	13%	25.1 µM	0.0251 µM	12.6 µM	31.6 µM	> 100 µM	–	–	–	–	10
N=C(N)c1ccc(CC2OB(O)c3cc(C(F)(F)F)ccc32)cc1OCc1cccnc1 (racemic)	0.0126 µM	> 10 µM	> 100 µM	> 100 µM	31.6 µM	12.6 µM	0.2 µM	4.51	24%	31.6 µM	0.00251 µM	2 µM	20 µM	> 100 µM	–	–	–	–	10
N=C(N)c1ccc(CC2OB(O)c3ccccc32)cc1OCc1cccnc1 (racemic)	0.02 µM	316 µM	12.6 µM	> 100 µM	> 100 µM	2 µM	0.0794 µM	4.8	–	7.94 µM	0.00631 µM	0.2 µM	10 µM	79.4 µM	–	–	–	> 100	10
N=C(N)c1ccccc1 [BENZAMIDINE HYDROCHLORIDE]	–	–	–	–	–	–	–	–	–	–	–	–	–	–	501 µM	–	–	–	–
Cc1ccc2c(c1)C(Cc1ccc(C(=N)N)c(OCc3cccnc3)c1)OB2O (racemic)	0.02 µM	> 10 µM	25.1 µM	> 100 µM	31.6 µM	25.1 µM	0.794 µM	4.73	10%	25.1 µM	0.00794 µM	10 µM	6.31 µM	> 100 µM	–	–	–	–	10
